From ChEMBL document CHEMBL1133434, “Novel retinoic acid receptor alpha agonists: syntheses and evaluation of pyrazole derivatives” (Bioorg Med Chem Lett, 2000)

Legend:
[1] = target: T1, Retinoic acid receptor beta (Homo sapiens) (UniProt P10826); experiment: Inhibition of [3H]ATRA-Hl60 binding to Retinoic acid receptor beta relative to ATRA
T1 sequence (whole entry): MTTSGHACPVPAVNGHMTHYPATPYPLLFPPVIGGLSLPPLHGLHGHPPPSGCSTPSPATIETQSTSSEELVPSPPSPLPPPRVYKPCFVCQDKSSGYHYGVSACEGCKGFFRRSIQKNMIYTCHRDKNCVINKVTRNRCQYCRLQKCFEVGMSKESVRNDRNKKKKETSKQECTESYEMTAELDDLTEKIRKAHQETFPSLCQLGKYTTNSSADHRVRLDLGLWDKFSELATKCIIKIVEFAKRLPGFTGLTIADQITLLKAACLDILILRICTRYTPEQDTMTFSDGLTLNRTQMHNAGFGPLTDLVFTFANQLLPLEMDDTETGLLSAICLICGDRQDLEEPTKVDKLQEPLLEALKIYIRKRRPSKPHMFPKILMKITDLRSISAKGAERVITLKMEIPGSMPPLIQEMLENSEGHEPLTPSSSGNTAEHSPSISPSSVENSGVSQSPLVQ
Outline: (§1)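 Competitive binding at individual RAR subtypes, run with [3H]ATRA as radioligand. Affinity is given as IC50 relative to that of ATRA.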

[2] = target: T2, Retinoic acid receptor gamma (Homo sapiens) (UniProt P13631); experiment: Inhibition of [3H]ATRA-Hl60 binding to Retinoic acid receptor gamma relative to ATRA; outline: as §1
T2 sequence (whole entry): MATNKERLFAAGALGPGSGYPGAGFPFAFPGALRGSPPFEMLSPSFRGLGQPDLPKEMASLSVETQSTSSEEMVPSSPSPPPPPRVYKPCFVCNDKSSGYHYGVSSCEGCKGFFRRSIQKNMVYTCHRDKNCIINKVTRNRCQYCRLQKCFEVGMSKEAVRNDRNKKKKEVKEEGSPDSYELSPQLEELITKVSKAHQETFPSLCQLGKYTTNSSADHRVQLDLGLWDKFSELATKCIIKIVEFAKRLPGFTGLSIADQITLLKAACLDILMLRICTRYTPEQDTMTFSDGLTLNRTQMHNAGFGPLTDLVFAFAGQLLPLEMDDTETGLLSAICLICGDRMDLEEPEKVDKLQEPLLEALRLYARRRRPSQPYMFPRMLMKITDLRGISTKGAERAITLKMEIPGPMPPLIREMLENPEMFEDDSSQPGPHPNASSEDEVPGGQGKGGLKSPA

[3] = target: T1, Retinoic acid receptor beta (Homo sapiens); experiment: Relative transcriptional activation in CV-1 cells expressing RAR beta receptor compared to ATRA; type: functional, cell-based; details: Cercopithecidae
[4] = target: T3, Retinoic acid receptor alpha (Homo sapiens) (UniProt P10276); experiment: Relative transcriptional activation in CV-1 cells expressing RAR alpha receptor compared to ATRA; type: functional, cell-based; details: Cercopithecidae
T3 sequence (whole entry): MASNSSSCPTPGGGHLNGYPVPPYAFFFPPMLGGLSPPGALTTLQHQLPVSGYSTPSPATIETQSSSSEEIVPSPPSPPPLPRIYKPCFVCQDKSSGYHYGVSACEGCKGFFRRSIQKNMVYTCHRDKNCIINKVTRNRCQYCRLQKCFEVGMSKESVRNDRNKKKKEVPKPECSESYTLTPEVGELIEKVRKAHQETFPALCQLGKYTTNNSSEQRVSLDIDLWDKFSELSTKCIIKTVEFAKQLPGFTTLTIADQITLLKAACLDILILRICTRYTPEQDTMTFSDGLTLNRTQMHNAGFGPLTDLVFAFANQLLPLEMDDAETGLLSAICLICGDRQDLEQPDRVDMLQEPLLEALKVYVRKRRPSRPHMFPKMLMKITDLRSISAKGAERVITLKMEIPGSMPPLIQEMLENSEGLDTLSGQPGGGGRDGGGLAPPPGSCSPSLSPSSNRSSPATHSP

[5] = system: HL-60; experiment: Effective dose for induction of HL-60 cell differentiation; type: functional, Homo sapiens
Outline: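 HL-60 cells treated with retinoid. Differentiation scored by the CD11b marker. Activity expressed relative to ATRA, as EC30/ATRA EC30.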

[6] = target: T2, Retinoic acid receptor gamma (Homo sapiens); experiment: Relative transcriptional activation in CV-1 cells expressing RAR gamma receptor compared to ATRA; type: functional, cell-based; details: Cercopithecidae
[7] = target: T1, Retinoic acid receptor beta (Homo sapiens); experiment: Inhibition of [3H]ATRA-Hl60 binding to Retinoic acid receptor beta relative to ATRA; Not detectable; outline: as §1
[8] = target: T2, Retinoic acid receptor gamma (Homo sapiens); experiment: Inhibition of [3H]ATRA-Hl60 binding to Retinoic acid receptor gamma relative to ATRA; Not detectable; outline: as §1
[9] = target: T2, Retinoic acid receptor gamma (Homo sapiens); experiment: Relative transcriptional activation in CV-1 cells expressing RAR gamma receptor compared to ATRA; Not detectable; type: functional, cell-based; details: Cercopithecidae
[10] = target: T1, Retinoic acid receptor beta (Homo sapiens); experiment: Relative transcriptional activation in CV-1 cells expressing RAR beta receptor compared to ATRA; Not detectable; type: functional, cell-based; details: Cercopithecidae
[11] = target: T3, Retinoic acid receptor alpha (Homo sapiens); experiment: Relative transcriptional activation in CV-1 cells expressing RAR alpha receptor compared to ATRA; Not detectable; type: functional, cell-based; details: Cercopithecidae

| Relative IC50 [1] [nM] | Relative IC50 [2] [nM] | Relative EC30 [3] [nM] | Relative EC30 [4] [nM] | Relative EC30 [6] [nM] | Relative IC50 [7] [nM] | Relative IC50 [8] [nM] | Relative EC30 [9] [nM] | Relative EC30 [10] [nM] | Relative EC30 [11] [nM] | Compound | ED30 [5] [nM] |
| --- | --- | --- | --- | --- | --- | --- | --- | --- | --- | --- | --- |
| 110 | 70 | 0.63 | 0.22 | 2.3 | – | – | – | – | – | CC(C)c1cc(-c2ccc(-c3ccc(C(=O)O)cc3)[nH]2)nn1C(C)(C)C | 0.05 |
| – | – | 15 | 1 | 88 | > 1000 | > 1000 | – | – | – | CC(C)c1cc(-c2ccc(-c3ccc(C(=O)O)cc3)[nH]2)nn1CC(F)(F)F | 0.62 |
| – | – | – | – | – | – | – | – | – | – | CC1=C(/C=C/C(C)=C/C=C/C(C)=C/C(=O)O)C(C)(C)CCC1 [TRETINOIN] | 1.5 |
| – | – | – | – | – | > 1000 | > 1000 | > 10000 | > 10000 | > 10000 | Cc1ccc(C)c(-n2nc(-c3ccc(-c4ccc(C(=O)O)cc4)[nH]3)cc2C(C)C)c1 | >10000 |
| 660 | – | 1.8 | 0.19 | 14 | – | > 1000 | – | – | – | CC(C)c1cc(-c2ccc(-c3ccc(C(=O)O)cc3)[nH]2)nn1C(C)C | 0.27 |
